Data on 16 compounds can be found in ChEMBL document CHEMBL4425091, “Bafilomycins and Odoriferous Sesquiterpenoids from Streptomyces albolongus Isolated from Elephas maximus Feces” (J Nat Prod, 2016).

SMILES strings stand for the structures. ≈ marks a conversion by molar mass, not a printed value. Where a name gives a salt, the structure may show the parent alone. Calls of active or inactive are those of the source.

One assay has as its system Bacillus spizizenii. The assay is described as follows: Antibacterial activity against Bacillus subtilis ATCC 6633 at 100 ug/ml after 24 hrs by MTT based microbroth dilution assay. It counts as functional, organism-based. On the technique in general: Dilution methods test growth across graded concentrations, often in twofold steps.
The test system of a further assay is Caco-2. Briefly: Cytotoxicity against human Caco2 cells assessed as reduction in cell viability by MTT assay. It counts as functional, cell-based. In outline: (§1)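 MTT viability assay in human cancer cell lines. IC50 was defined as a 50% reduction of absorbance relative to the control assay. Adriamycin served as the positive control.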
(In general: Tetrazolium assays rely on reduction of a dye to a coloured formazan, in cell work by metabolically active cells.)

The next assay relates to SMMC-7721. The assay is described as follows: Cytotoxicity against human SMMC7721 cells assessed as reduction in cell viability by MTT assay. It counts as functional, cell-based. An outline of the steps: as §1
In assay [1] the test system is Candida parapsilosis. The assay is described as follows: Antifungal activity against Candida parapsilosis ATCC 22019 at 100 ug/ml after 48 hrs by MTT based microbroth dilution assay. The class given is functional, organism-based.
Another assay concerns BGC-823. The assay is described as follows: Cytotoxicity against human BGC823 cells assessed as reduction in cell viability by MTT assay. The class given is functional, cell-based. In outline: as §1
For the next assay, the system named is Escherichia coli. The assay is described as follows: Antibacterial activity against Escherichia coli ATCC 25922 at 100 ug/ml after 24 hrs by MTT based microbroth dilution assay. It counts as functional, organism-based.
Assay [2] relates to Cryptococcus neoformans. The assay is described as follows: Antifungal activity against Cryptococcus neoformans ATCC 208821 at 100 ug/ml after 72 hrs by MTT based microbroth dilution assay. The class given is functional, organism-based.
The next assay relates to Staphylococcus aureus. Briefly: Antibacterial activity against Staphylococcus aureus ATCC 25923 at 100 ug/ml after 24 hrs by MTT based microbroth dilution assay. It counts as functional, organism-based.
The next assay has as its system NCI-H460. The assay is described as follows: Cytotoxicity against human NCI-H460 cells assessed as reduction in cell viability by MTT assay. It counts as functional, cell-based. In outline:
as §1

The subject of assay [3] is Candida albicans. Briefly: Antifungal activity against Candida albicans ATCC MYA-2876 at 100 ug/ml after 48 hrs by MTT based microbroth dilution assay. The class given is functional, organism-based.
Assay [4] has as its system Candida albicans. The assay is described as follows: Antifungal activity against Candida albicans ATCC MYA-2876 after 48 hrs by MTT based microbroth dilution assay. The note with it: ATCC MYA-2876, 48 h. It counts as functional. In outline:
(§2)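 MIC by broth microdilution in RPMI-1640 with NaHCO3 and MOPS, pH 7.0. DMSO stocks were 2-fold serially diluted to eight levels, then 10-fold in medium (1.1–0.0086 mg/mL). 10 µL was added to 100 µL yeast suspension: C. albicans and C. parapsilosis at 2 × 10^3 cfu/mL for 48 h; C. neoformans at 5 × 10^4 cfu/mL for 72 h; all at 28 °C. MTT added for 4 h, DMSO solubilization, A570.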

Assay [5] relates to Cryptococcus neoformans. The assay is described as follows: Antifungal activity against Cryptococcus neoformans ATCC 208821 after 72 hrs by MTT based microbroth dilution assay. It counts as functional. The conditions noted are these: ATCC 208821, 72 h. An outline of the steps:
as §2

Assay [6] concerns Candida parapsilosis. Briefly: Antifungal activity against Candida parapsilosis ATCC 22019 after 48 hrs by MTT based microbroth dilution assay. The class given is functional. The note with it: Lodderomyces parapsilosis, ATCC 22019, 48 h. In outline:
as §2

On to `C/C1=C\[C@@H](O)C[C@H](C)/C=C/[C@H](C(C)(C)O)CC1`, for which the result in the assay on Bacillus spizizenii, with Caco-2, in the assay with SMMC-7721, with Candida parapsilosis [1], in the assay with BGC-823 and in the assay with Escherichia coli was inactive. For the same compound, the result in the assay with Cryptococcus neoformans [2], in the assay with Staphylococcus aureus, in the assay on NCI-H460 and in the assay on Candida albicans [3] was inactive.
Usually IC50 stands for the midpoint of a concentration-inhibition curve. Regarding `COc1cccc2c1C(=O)c1c(O)c3c(c(O)c1C2=O)C[C@@](O)(C(=O)CO)C[C@@H]3O[C@H]1C[C@H](N)[C@H](O)[C@H](C)O1` [DOXORUBICIN HYDROCHLORIDE], the figures for the 50% inhibitory concentration (IC50) in the assay with Caco-2, with SMMC-7721 and with NCI-H460 were 0.97 µM, 2.24 µM and 0.98 µM, respectively.
Consider `CO/C1=C\C(C)=C\[C@@H](C)[C@@H](O)[C@@H](C)C/C(C)=C/C=C/[C@H](OC)[C@@H]([C@@H](C)[C@@H](O)[C@H](C)[C@@]2(OC)C[C@@H](OC(=O)/C=C/C(N)=O)[C@H](C)[C@@H](C(C)C)O2)OC1=O`, for which the outcome in the assay with Bacillus spizizenii, with Candida parapsilosis [1], with Escherichia coli, in the assay on Cryptococcus neoformans [2], in the assay on Staphylococcus aureus and in the assay with Candida albicans [3] was inactive. Further, the IC50 with Caco-2 was 2.81 µM; with SMMC-7721 it was 1.36 µM; in the assay with BGC-823, 3.58 µM; in the assay on NCI-H460 it was 5.02 µM.
The term MIC denotes the least concentration at which growth counts as inhibited. As to `C[C@@H]1[C@H](O)[C@@H](C)/C=C/C=C/C=C/C=C/C=C/C=C/C=C/[C@H](O[C@@H]2O[C@H](C)[C@@H](O)[C@H](N)[C@@H]2O)C[C@@H]2O[C@](O)(C[C@@H](O)C[C@@H](O)[C@H](O)CC[C@@H](O)C[C@@H](O)CC(=O)O[C@H]1C)C[C@H](O)[C@H]2C(=O)O` [AMPHOTERICIN B], the results for the MIC against Candida albicans [4], in the assay on Cryptococcus neoformans [5] and in the assay on Candida parapsilosis [6] were 1 µg/mL (≈ 1.08 µM), 2 µg/mL (≈ 2.16 µM) and 2 µg/mL (≈ 2.16 µM), respectively.
With `CO/C1=C/C(C)=C/[C@@H](C)[C@@H](O)[C@@H](C)C/C(C)=C/C=C/[C@H](OC)C([C@@H](C)[C@@H](O)[C@H](C)C(=O)/C=C/[C@H](C)[C@H](O)C(C)C)OC1=O` (some centres not stated), the result in the assay on Bacillus spizizenii, in the assay on Candida parapsilosis [1], with Escherichia coli, with Cryptococcus neoformans [2], in the assay with Staphylococcus aureus and in the assay on Candida albicans [3] was inactive. The IC50 came to 14.6 µM with Caco-2, 9.79 µM in the assay with SMMC-7721, 9.46 µM with BGC-823 and 49.8 µM in the assay with NCI-H460.
With `CC1=C[C@@H]2[C@@H](C(C)C)CC[C@H](C)[C@]2(O)CC1`, the result in the assay on Bacillus spizizenii, in the assay on Caco-2, in the assay on SMMC-7721, in the assay on Candida parapsilosis [1], with BGC-823 and in the assay with Escherichia coli was inactive. The outcome in the assay on Cryptococcus neoformans [2], in the assay with Staphylococcus aureus, in the assay on NCI-H460 and in the assay on Candida albicans [3] was inactive.
In the case of `CO/C1=C\C(C)=C\[C@@H](C)[C@@H](O)[C@@H](C)C/C(C)=C/C=C/[C@H](OC)[C@@H]([C@@H](C)[C@@H](O)[C@H](C)[C@@]2(O)C[C@@H](OC(=O)/C=C/C(N)=O)[C@H](C)[C@@H](C(C)C)O2)OC1=O`, the half-maximal inhibitory concentration (IC50) was found to be 2.3 µM in the assay with Caco-2, 1.05 µM in the assay on SMMC-7721, 0.99 µM in the assay with BGC-823 and 2.34 µM in the assay with NCI-H460. Besides, the MIC against Candida albicans [4] came to 100 µg/mL (≈ 139 µM); in the assay on Cryptococcus neoformans [5], 25 µg/mL (≈ 34.7 µM); against Candida parapsilosis [6], 1.56 µg/mL (≈ 2.17 µM).
`C[C@H]1CC[C@@H](O)[C@@]2(C)C[C@H](O)CC[C@]12O`: the IC50 is 42.5 µM in the assay on Caco-2, over 100 µM in the assay on SMMC-7721, 47.2 µM in the assay with BGC-823 and over 100 µM with NCI-H460. The minimum inhibitory concentration (MIC) is 100 µg/mL (≈ 467 µM) in the assay with Candida albicans [4], over 100 µg/mL against Cryptococcus neoformans [5] and 100 µg/mL (≈ 467 µM) against Candida parapsilosis [6].
As to `CO/C1=C\C(C)=C\[C@@H](C)[C@@H](O)[C@@H](C)C/C(C)=C/C=C/[C@H](OC)[C@@H]([C@@H](C)[C@@H](O)[C@H](C)[C@@]2(O)CC[C@H](C)[C@@H](C(C)C)O2)OC1=O`, the IC50 worked out at 46.2 µM in the assay on Caco-2, 10.1 µM with SMMC-7721, 11.8 µM in the assay on BGC-823 and 44.1 µM with NCI-H460. Besides, the MIC is 100 µg/mL (≈ 165 µM) against Candida albicans [4], 25 µg/mL (≈ 41.2 µM) in the assay with Cryptococcus neoformans [5] and 3.13 µg/mL (≈ 5.16 µM) with Candida parapsilosis [6].
Consider `CC1(C)C[C@H]2[C@H]1CC[C@]1(C)CCC[C@@]2(O)C1`, for which the outcome in the assay with Bacillus spizizenii, in the assay with Caco-2, with SMMC-7721, with Candida parapsilosis [1], in the assay on BGC-823 and in the assay on Escherichia coli was inactive. Moreover, the outcome with Cryptococcus neoformans [2], in the assay on Staphylococcus aureus, in the assay with NCI-H460 and with Candida albicans [3] was inactive.
Regarding `CC1(C)C[C@H]2[C@H]1CC[C@@]1(C)C[C@]2(O)CC[C@@H]1O`, the outcome with Bacillus spizizenii, with Caco-2, in the assay with SMMC-7721, with Candida parapsilosis [1], in the assay on BGC-823 and in the assay on Escherichia coli was inactive. In addition, the result with Cryptococcus neoformans [2], with Staphylococcus aureus, in the assay on NCI-H460 and in the assay on Candida albicans [3] was inactive.
On to `CO/C1=C\C(C)=C\[C@@H](C)[C@@H](O)[C@@H](C)C/C(C)=C/C=C/[C@H](OC)[C@@H]([C@@H](C)[C@@H](O)[C@H](C)[C@@]2(O)C[C@@H](O)[C@H](C)[C@@H](C(C)C)O2)OC1=O` [BAFILOMYCIN A1], for which the outcome in the assay with Bacillus spizizenii, in the assay with Candida parapsilosis [1], in the assay with Escherichia coli, in the assay on Cryptococcus neoformans [2], in the assay on Staphylococcus aureus and in the assay on Candida albicans [3] was inactive. Further, the IC50 amounted to 5.49 µM in the assay on Caco-2, 2.03 µM in the assay with SMMC-7721, 6.47 µM in the assay with BGC-823 and 12.4 µM in the assay on NCI-H460.
As to `CO/C1=C\C(C)=C\[C@@H](C)[C@@H](O)[C@@H](C)C/C(C)=C/C=C/[C@H](OC)[C@@H]([C@@H](C)[C@@H](O)[C@H](C)[C@@]2(OC)C[C@@H](O)[C@H](C)[C@@H](C(C)C)O2)OC1=O`, the result in the assay with Bacillus spizizenii, with Candida parapsilosis [1], in the assay with Escherichia coli, in the assay with Cryptococcus neoformans [2], with Staphylococcus aureus and in the assay with Candida albicans [3] was inactive. The IC50 in the assay on Caco-2 was 10.2 µM; in the assay on SMMC-7721, 9.42 µM; in the assay with BGC-823 it was 22.4 µM; with NCI-H460, 26.7 µM.
As for `C[C@H]1[C@@H](O)CC[C@@]2(C)CCCC[C@]12O`, the result with Bacillus spizizenii, in the assay with Candida parapsilosis [1], in the assay with Escherichia coli, in the assay with Cryptococcus neoformans [2], with Staphylococcus aureus and in the assay on Candida albicans [3] was inactive. Also, the IC50 in the assay on Caco-2 was over 100 µM; in the assay with SMMC-7721, over 100 µM; in the assay with BGC-823 it was 49.3 µM; with NCI-H460, over 100 µM.
With `CO/C1=C\C(C)=C\[C@@H](C)[C@@H](O)[C@@H](C)C/C(C)=C/C=C/[C@H](OC)[C@@H]([C@@H](C)[C@@H](O)[C@H](C)[C@@]2(O)C[C@@H](OC)[C@H](C)[C@@H](C(C)C)O2)OC1=O` [BAFILOMYCIN G], the outcome in the assay with Bacillus spizizenii, in the assay on Candida parapsilosis [1], in the assay with Escherichia coli, with Cryptococcus neoformans [2], in the assay with Staphylococcus aureus and in the assay on Candida albicans [3] was inactive. The IC50 is over 100 µM in the assay on Caco-2, 8.67 µM in the assay with SMMC-7721, 69.2 µM in the assay with BGC-823 and over 100 µM in the assay with NCI-H460.
For `CO/C1=C\C(C)=C\[C@@H](C)[C@@H](O)[C@@H](C)C/C(C)=C/C=C/[C@H](OC)[C@@H]([C@@H](C)[C@@H](O)[C@H](C)[C@@]2(OC)CC[C@H](C)[C@@H](C(C)C)O2)OC1=O`, the result in the assay on Bacillus spizizenii, in the assay with Candida parapsilosis [1], with Escherichia coli, in the assay with Cryptococcus neoformans [2], in the assay with Staphylococcus aureus and in the assay with Candida albicans [3] was inactive. For the same compound, the IC50 in the assay on Caco-2 was over 100 µM; in the assay on SMMC-7721, 13.6 µM; in the assay with BGC-823, 46.9 µM; in the assay on NCI-H460 it was over 100 µM.
